Values after ≈ are worked out from the molar mass of the structure shown. Active and inactive are the calls of the source. The rule behind the calls is not given here.
What was measured:
Shigella flexneri [1] = assay: Antibacterial activity against Shigella flexneri DN13; type: functional
Summary of the method: (§1)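 MIC by broth and agar dilution. Broth: 0.1 ml suspension (2 × 10^6 cfu/ml) in Mueller-Hinton broth with test drug at 1–1000 µg/ml, 37 °C overnight. Agar: serial drug dilutions in Mueller-Hinton agar, spot-inoculated with 2 × 10^6 cfu/spot, 37 °C for 24 h. MIC was the lowest concentration with no visible growth. Antibiotic controls were included.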

Klebsiella pneumoniae [2] = assay: Antibacterial activity against Klebsiella pneumoniae isolate J/1/4; type: functional; summary of the method: as §1
Shigella dysenteriae [3] = assay: Antibacterial activity against Shigella dysenteriae isolate 3; type: functional
Enterococcus faecalis [4] = assay: Antibacterial activity against Streptococcus faecalis isolate 29212; type: functional; summary of the method: as §1
Vibrio parahaemolyticus [5] = assay: Antibacterial activity against Vibrio parahaemolyticus isolate 72016; type: functional; summary of the method: as §1
Micrococcus luteus [6] = assay: Antibacterial activity against Micrococcus luteus AGD1; type: functional; summary of the method: as §1
Vibrio cholerae [7] = assay: Antibacterial activity against Vibrio cholerae isolate 7201; type: functional
Bacillus subtilis [8] = assay: Antibacterial activity against Bacillus subtilis UC564; type: functional; summary of the method: as §1
Salmonella typhi [9] = assay: Antibacterial activity against Salmonella typhi DIRW; type: functional, Salmonella enterica subsp. enterica serovar Typhi; conditions: Salmonella enterica
Pseudomonas aeruginosa [10] = assay: Antibacterial activity against Pseudomonas aeruginosa ATCC 27853; type: functional; summary of the method: as §1
Escherichia coli [11] = assay: Antibacterial activity against Escherichia coli ATCC 25938; type: functional; summary of the method: as §1
Salmonella typhimurium [12] = assay: Antibacterial activity against Salmonella Typhimurium isolate 11; type: functional, Salmonella enterica subsp. enterica serovar Typhimurium; conditions: Salmonella enterica; summary of the method: as §1
Staphylococcus aureus [13] = assay: Antibacterial activity against Staphylococcus aureus ATCC 25923; type: functional; summary of the method: as §1
Vibrio cholerae [14] = assay: Antibacterial activity against Vibrio cholerae isolate 7201 at 1 to 1000 ug/ml after overnight incubation by disc diffusion method; type: functional
Pseudomonas aeruginosa [15] = assay: Antibacterial activity against Pseudomonas aeruginosa ATCC 27853 at 1 to 1000 ug/ml after overnight incubation by disc diffusion method; type: functional
Summary of the method: (§2)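 Disc diffusion on Mueller-Hinton agar. Plates seeded with 0.1 ml bacterial suspension (2 × 10^6 cfu/ml). Sterile 6 mm paper discs were impregnated with compound solutions at 1–1000 µg/ml and incubated at 37 °C overnight. Read-out was the diameter of the clear inhibition zone. Stocks were 1 mg/ml in 4% Tween 80 or 4% propylene glycol.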

Bacillus subtilis [16] = assay: Antibacterial activity against Bacillus subtilis UC564 at 1 to 1000 ug/ml after overnight incubation by disc diffusion method; type: functional; summary of the method: as §2
Vibrio cholerae [17] = assay: Antibacterial activity against Vibrio cholerae isolate 720 at 1 to 1000 ug/ml after overnight incubation by disc diffusion method; type: functional
Escherichia coli [18] = assay: Antibacterial activity against Escherichia coli ATCC 25938 at 1 to 1000 ug/ml after overnight incubation by disc diffusion method; type: functional; summary of the method: as §2
Salmonella typhi [19] = assay: Antibacterial activity against Salmonella typhi DIRW at 1 to 1000 ug/ml after overnight incubation by disc diffusion method; type: functional; conditions: Salmonella enterica subsp. enterica serovar Typhi
Klebsiella pneumoniae [20] = assay: Antibacterial activity against Klebsiella pneumoniae isolate J/1/4 at 1 to 1000 ug/ml after overnight incubation by disc diffusion method; type: functional; summary of the method: as §2
Shigella flexneri [21] = assay: Antibacterial activity against Shigella flexneri DN13 at 1 to 1000 ug/ml after overnight incubation by disc diffusion method; type: functional; summary of the method: as §2
Salmonella typhimurium [22] = assay: Antibacterial activity against Salmonella Typhimurium isolate 11 at 1 to 1000 ug/ml after overnight incubation by disc diffusion method; type: functional, organism-based; conditions: Salmonella enterica subsp. enterica serovar Typhimurium; summary of the method: as §2
Staphylococcus aureus [23] = assay: Antibacterial activity against Staphylococcus aureus ATCC 25923 at 1 to 1000 ug/ml after overnight incubation by disc diffusion method; type: functional; summary of the method: as §2
Shigella dysenteriae [24] = assay: Antibacterial activity against Shigella dysenteriae isolate 3 at 1 to 1000 ug/ml after overnight incubation by disc diffusion method; type: functional
Enterococcus faecalis [25] = assay: Antibacterial activity against Enterococcus faecalis isolate 29212 at 1 to 1000 ug/ml after overnight incubation by disc diffusion method; type: functional; summary of the method: as §2
Vibrio parahaemolyticus [26] = assay: Antibacterial activity against Vibrio parahaemolyticus isolate 72016 at 1 to 1000 ug/ml after overnight incubation by disc diffusion method; type: functional; summary of the method: as §2
Micrococcus luteus [27] = assay: Antibacterial activity against Micrococcus luteus AGD1 at 1 to 1000 ug/ml after overnight incubation by disc diffusion method; type: functional; summary of the method: as §2

COC(=O)c1cc2ccc3ccccc3n2c1C(=O)c1ccccc1
MIC (Shigella flexneri [1]): > 500 µg/mL | MIC (Klebsiella pneumoniae [2]): > 500 µg/mL | MIC (Shigella dysenteriae [3]): > 500 µg/mL | MIC (Enterococcus faecalis [4]): > 500 µg/mL | MIC (Vibrio parahaemolyticus [5]): > 500 µg/mL | MIC (Micrococcus luteus [6]): > 500 µg/mL | MIC (Vibrio cholerae [7]): > 500 µg/mL | MIC (Bacillus subtilis [8]): > 500 µg/mL | MIC (Salmonella typhi [9]): > 500 µg/mL | MIC (Pseudomonas aeruginosa [10]): > 500 µg/mL | MIC (Escherichia coli [11]): > 500 µg/mL | MIC (Salmonella typhimurium [12]): > 500 µg/mL | MIC (Staphylococcus aureus [13]): > 500 µg/mL

CCOC(=O)c1c(C(=O)OCC)c2c3ccccc3ccn2c1C(=O)c1ccccc1
MIC (Shigella flexneri [1]): 256 µg/mL (≈ 616 µM) | MIC (Klebsiella pneumoniae [2]): 128 µg/mL (≈ 308 µM) | MIC (Shigella dysenteriae [3]): > 500 µg/mL | MIC (Enterococcus faecalis [4]): > 500 µg/mL | MIC (Vibrio parahaemolyticus [5]): 128 µg/mL (≈ 308 µM) | MIC (Micrococcus luteus [6]): > 500 µg/mL | MIC (Vibrio cholerae [7]): 500 µg/mL (≈ 1200 µM) | MIC (Bacillus subtilis [8]): 256 µg/mL (≈ 616 µM) | MIC (Salmonella typhi [9]): 128 µg/mL (≈ 308 µM) | MIC (Pseudomonas aeruginosa [10]): 500 µg/mL (≈ 1200 µM) | MIC (Escherichia coli [11]): 128 µg/mL (≈ 308 µM) | MIC (Salmonella typhimurium [12]): > 500 µg/mL | MIC (Staphylococcus aureus [13]): 500 µg/mL (≈ 1200 µM)

CCOC(=O)c1cc2ccc3ccccc3n2c1C(=O)c1ccccc1
MIC (Shigella flexneri [1]): > 500 µg/mL | MIC (Klebsiella pneumoniae [2]): > 500 µg/mL | MIC (Shigella dysenteriae [3]): > 500 µg/mL | MIC (Enterococcus faecalis [4]): > 500 µg/mL | MIC (Vibrio parahaemolyticus [5]): > 500 µg/mL | MIC (Micrococcus luteus [6]): > 500 µg/mL | MIC (Vibrio cholerae [7]): > 500 µg/mL | MIC (Bacillus subtilis [8]): > 500 µg/mL | MIC (Salmonella typhi [9]): > 500 µg/mL | MIC (Pseudomonas aeruginosa [10]): > 500 µg/mL | MIC (Escherichia coli [11]): > 500 µg/mL | MIC (Salmonella typhimurium [12]): > 500 µg/mL | MIC (Staphylococcus aureus [13]): > 500 µg/mL

N#Cc1cc(C(=O)c2ccccc2)n2ccc3ccccc3c12
diameter of the inhibition zone (DIZ) (Vibrio cholerae [14]): 11 mm | diameter of the inhibition zone (DIZ) (Pseudomonas aeruginosa [15]): 9.5 mm | diameter of the inhibition zone (DIZ) (Bacillus subtilis [16]): 7.5 mm | MIC (Shigella flexneri [1]): > 500 µg/mL | MIC (Klebsiella pneumoniae [2]): 32 µg/mL (≈ 108 µM) | MIC (Shigella dysenteriae [3]): > 500 µg/mL | MIC (Enterococcus faecalis [4]): > 500 µg/mL | MIC (Vibrio parahaemolyticus [5]): > 500 µg/mL | diameter of the inhibition zone (DIZ) (Vibrio cholerae [17]): 11 mm | diameter of the inhibition zone (DIZ) (Escherichia coli [18]): 8 mm | MIC (Micrococcus luteus [6]): > 500 µg/mL | diameter of the inhibition zone (DIZ) (Salmonella typhi [19]): inactive | MIC (Vibrio cholerae [7]): 32 µg/mL (≈ 108 µM) | MIC (Bacillus subtilis [8]): 128 µg/mL (≈ 432 µM) | diameter of the inhibition zone (DIZ) (Klebsiella pneumoniae [20]): 11 mm | diameter of the inhibition zone (DIZ) (Shigella flexneri [21]): inactive | MIC (Salmonella typhi [9]): > 500 µg/mL | MIC (Pseudomonas aeruginosa [10]): 64 µg/mL (≈ 216 µM) | diameter of the inhibition zone (DIZ) (Salmonella typhimurium [22]): inactive | MIC (Escherichia coli [11]): 256 µg/mL (≈ 864 µM) | diameter of the inhibition zone (DIZ) (Staphylococcus aureus [23]): 7.5 mm | diameter of the inhibition zone (DIZ) (Shigella dysenteriae [24]): inactive | diameter of the inhibition zone (DIZ) (Enterococcus faecalis [25]): inactive | diameter of the inhibition zone (DIZ) (Vibrio parahaemolyticus [26]): inactive | MIC (Salmonella typhimurium [12]): > 500 µg/mL | MIC (Staphylococcus aureus [13]): 256 µg/mL (≈ 864 µM) | diameter of the inhibition zone (DIZ) (Micrococcus luteus [27]): inactive
